Screens (PubChem BioAssay)
TbMetRS inhib – blocks T. brucei methionyl-tRNA synthetase activity | purified T. brucei MetRS, ATP depletion, Kinase-Glo luminescence | inhibition, % at 11.9 µM | hit rate 0.4% among 360,000 | AID 624268;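 active = inhibition above a per-plate cutoff of the control wells' mean inhibition plus 3 SD, cut at about 5.5% in these data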
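Dosing: 11.9 µM compound single dose, 0.9% DMSO; Assay system: purified T. brucei MetRS enzyme; Measured by: Kinase-Glo luciferase luminescence reporting remaining unconsumed ATP; Schedule: 15 min plus 2 h at 25 °C.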
GC-B act – GC-B (human) receptor activation | AID 1920062 | hit rate 0.11% among 370,000 | HEK293-GC-B cells, CNP EC30, cGMP TR-FRET; 0% at EC30 CNP, 100% saturating CNP | activation, % at 10 µM | P20594;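 active = activation at 10 µM reaching about 35% in either raw or pattern-adjusted values, limit read from the data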
A1 inh – inhibitors of the anti-apoptotic protein A1, read as caspase activation | MEF A1-2A-BIM cells, Caspase-Glo 3/7 luminescence, 3 h; percent of clofoctol response, vehicle zero | caspase activation, % (concentration not given with the values) | hit rate 0.066% among 330,000;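 active = over half of replicate activation scores above 10%, or exactly half above 10 with the replicate mean above 10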
MT1-MMP act inh – MT1-MMP (human) activation inhibition | P50281 | hit rate 0.061% among 360,000 | GFP/RFP ratio change, % at 20 µM | HT1080 RFP-PRO-GFP cells, GFP/RFP ratio fluorescence, overnight; percent of plate control window, DMSO zero;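 active = GFP/RFP ratio change of at least 30% with cell ATP level not reduced by more than half and red fluorescence within 50% of control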
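Test system: HT1080 cells expressing an RFP-PRO-GFP fluorescent reporter construct / Compound dosing: single-point 20 µM compound, 1% DMSO / Schedule: cells overnight before dosing, compound overnight, 37 °C, 5% CO2 / Evaluation: GFP/RFP fluorescence ratio / Control set: DMSO and RFP-L50D-GFP cell wells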
SKN-1 inh – blocks SKN-1 activity in C. elegans; C. elegans VP596 Pgst-4::GFP/RFP ratio, acrylamide-induced, 24 h; inhibition, % at 21.8 µM; hit rate 0.49% among 360,000;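 active = interference check ratio from 0.5 to 1.5 plus GFP to RFP signal ratio inhibition reaching or exceeding a fixed threshold, cut at about 30% in these data, passing the limit was not always enough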
GC-A act – GC-A (human) enzyme activation; P16066; HEK293 GC-A cells, cGMP TR-FRET, EC30 ANP; 0% at EC30 ANP, 100% saturating ANP; activation, % at 10 µM; hit rate 0.14% among 370,000; AID 1671463; in the data active = activation above about 40%
Numbers stand for hits. Shown are actives, neighbours in structure and some others; about 1.1% of the full set was active somewhere.

Results for CCC(CO)Oc1cc(NCc2ccccc2)c2ncn(C(C)C)c2c1 (stereo not drawn) ?
TbMetRS inhib: inactive; GC-B act: inactive; A1 inh: inactive; MT1-MMP act inh: inactive; SKN-1 inh: inactive; GC-A act: inactive

Results for CC1=C(C(=O)N2CCOCC2)C(c2c(C)cc(C)cc2C)NC(=S)N1 (stereo not drawn) ?
TbMetRS inhib: inactive; GC-B act: inactive; A1 inh: inactive; MT1-MMP act inh: inactive; SKN-1 inh: inactive; GC-A act: inactive

Results for COc1ccc(NC(=O)CNC(=O)c2cccs2)cc1Cl ?
TbMetRS inhib: inactive; GC-B act: inactive; A1 inh: inactive; MT1-MMP act inh: inactive; SKN-1 inh: inactive; GC-A act: inactive

What do the screens show for `COc1cccc(-n2cnnn2)c1`?
TbMetRS inhib: inactive; GC-B act: inactive; A1 inh: inactive; MT1-MMP act inh: inactive; SKN-1 inh: 40; GC-A act: inactive

What do the screens show for `CC1(C)C(=Cc2ccccc2)C(=O)c2ccccc21`?
TbMetRS inhib: inactive; GC-B act: inactive; MT1-MMP act inh: inactive; SKN-1 inh: 41; GC-A act: inactive

Results for CC(=O)Nc1ccc(C(CCCc2ccccc2)C2=CCCCC2)cc1 (stereo not drawn) ?
GC-B act: inactive; GC-A act: inactive

How did O=c1c2ccccc2oc2ccc(Oc3ccccc3)cc12 do in these assays?
TbMetRS inhib: inactive; GC-B act: inactive; A1 inh: inactive; MT1-MMP act inh: inactive; SKN-1 inh: 41; GC-A act: inactive

What do the screens show for `O=C(Nc1ccc(OC(F)F)c(Cl)c1)c1cccc(OC(F)F)c1`?
TbMetRS inhib: inactive; A1 inh: inactive; MT1-MMP act inh: inactive; SKN-1 inh: 44

Results for O=C(Cn1nnc(-c2ccc(F)cc2)n1)OCC(=O)c1ccccc1 ?
TbMetRS inhib: inactive; GC-B act: inactive; A1 inh: inactive; MT1-MMP act inh: inactive; SKN-1 inh: inactive; GC-A act: 49

How did COc1ccc(C(=O)NCCN2C(=O)C3C4C=CC(C4)C3C2=O)cc1OC (stereo not drawn) do in these assays?
GC-B act: inactive; GC-A act: inactive

Results for O=C(OC12CCCN(C1)/C(=C/c1ccncc1)C2)C1CCCCC1 (stereo not drawn) ?
GC-B act: inactive; GC-A act: inactive

What do the screens show for `O=c1/c(=C/c2ccc(O)cc2)sc2n1CCCN=2`?
TbMetRS inhib: inactive; GC-B act: inactive; A1 inh: inactive; MT1-MMP act inh: inactive; SKN-1 inh: inactive; GC-A act: inactive

How did COc1ccccc1N1CCN(CC(=O)Nc2ccc3c(c2)OCCO3)CC1 do in these assays?
TbMetRS inhib: inactive; GC-B act: inactive; A1 inh: inactive; MT1-MMP act inh: inactive; SKN-1 inh: inactive; GC-A act: inactive

What do the screens show for `Cc1ccc(NC(=O)C2CCCN2S(=O)(=O)c2cccnc2)cc1C` (stereo not drawn)?
GC-B act: inactive; GC-A act: inactive

Results for O=C(NCc1ccc(/C=N\NC(=O)C(=O)Nc2ccccc2Br)o1)C(=O)Nc1ccccc1 ?
TbMetRS inhib: inactive; GC-B act: inactive; A1 inh: 11; MT1-MMP act inh: inactive; SKN-1 inh: inactive; GC-A act: inactive

What do the screens show for `COc1ccc(/C=C2/C(=O)N(c3c(F)c(F)c(F)c(F)c3F)N=C2C)cc1`?
TbMetRS inhib: inactive; GC-B act: inactive; A1 inh: inactive; MT1-MMP act inh: inactive; SKN-1 inh: inactive; GC-A act: 46

How did COCCCN1C(=O)[C@H](CC(=O)NCCCCc2ccccc2)[C@]2(C(=O)OC)CCCCC=C12 do in these assays?
GC-B act: inactive; GC-A act: inactive

How did O=c1c2cc3c(cc2[nH]c(=S)n1Cc1ccco1)OCO3 do in these assays?
TbMetRS inhib: inactive; GC-B act: inactive; A1 inh: inactive; MT1-MMP act inh: inactive; SKN-1 inh: 40; GC-A act: inactive

Results for Clc1ccc(-c2nnn(Cc3nc4ccccc4s3)n2)cc1 ?
TbMetRS inhib: inactive; GC-B act: inactive; A1 inh: inactive; MT1-MMP act inh: inactive; SKN-1 inh: 57; GC-A act: inactive

How did O=C(Nc1ccc(Cl)c(Cl)c1)Nc1ccon1 do in these assays?
TbMetRS inhib: inactive; GC-B act: inactive; A1 inh: inactive; MT1-MMP act inh: inactive; SKN-1 inh: 46; GC-A act: inactive

How did CCN1CCN(c2cc(C)c3cc(NC(=S)N4CCCCC4)ccc3n2)CC1 do in these assays?
TbMetRS inhib: inactive; GC-B act: inactive; A1 inh: inactive; MT1-MMP act inh: inactive; SKN-1 inh: 38; GC-A act: inactive

Results for O=C(O)CC(O)C(=O)O (stereo not drawn) ?
TbMetRS inhib: inactive; GC-B act: inactive; A1 inh: inactive; MT1-MMP act inh: inactive; SKN-1 inh: inactive; GC-A act: inactive

How did CSc1ccc(S(=O)(=O)N2CCC(C(=O)Nc3ccccc3C(F)(F)F)CC2)cc1 do in these assays?
TbMetRS inhib: inactive; GC-B act: inactive; A1 inh: inactive; MT1-MMP act inh: inactive; SKN-1 inh: 42; GC-A act: inactive

What do the screens show for `NC(N)=Nc1ccc(C=C2C=Cc3ccccc32)cc1`?
TbMetRS inhib: inactive; GC-B act: inactive; MT1-MMP act inh: inactive; SKN-1 inh: inactive; GC-A act: inactive

What do the screens show for `CN1CCN(CCC(=O)Nc2ccc(OCc3ccccc3)cc2)CC1`?
TbMetRS inhib: inactive; GC-B act: inactive; A1 inh: inactive; MT1-MMP act inh: inactive; SKN-1 inh: inactive; GC-A act: inactive

Results for OCc1cccc(-c2csc(C(O)(c3ccccc3)C(F)(F)F)n2)c1 (stereo not drawn) ?
TbMetRS inhib: inactive; GC-B act: inactive; MT1-MMP act inh: inactive; SKN-1 inh: 35; GC-A act: inactive

How did O=C(O)c1ccc(C2NCC(c3ccccc3Cl)c3c2[nH]c2ccccc32)cc1 (stereo not drawn) do in these assays?
TbMetRS inhib: inactive; GC-B act: inactive; A1 inh: inactive; MT1-MMP act inh: inactive; SKN-1 inh: inactive; GC-A act: 54

How did O=C(O)CCNS(=O)(=O)c1ccc2ccccc2c1 do in these assays?
TbMetRS inhib: inactive; GC-B act: inactive; A1 inh: inactive; MT1-MMP act inh: inactive; SKN-1 inh: inactive; GC-A act: inactive

How did COc1cc(-c2cc(NC=O)c3ncc(-c4ccc(C(C)=O)cc4)n3c2)cc(OC)c1OC do in these assays?
TbMetRS inhib: inactive; GC-B act: 35; MT1-MMP act inh: inactive; SKN-1 inh: inactive; GC-A act: inactive

What do the screens show for `COc1cc(N=Nc2ccc3ccccc3c2)ccc1O`?
TbMetRS inhib: inactive; GC-B act: inactive; A1 inh: inactive; MT1-MMP act inh: inactive; SKN-1 inh: inactive; GC-A act: inactive

How did CCOCCCNC(=O)/C(C#N)=C/c1ccc(Cl)c([N+](=O)[O-])c1 do in these assays?
TbMetRS inhib: inactive; GC-B act: inactive; A1 inh: inactive; MT1-MMP act inh: inactive; SKN-1 inh: inactive; GC-A act: 54.7
